This passage reports IC50, EC50 and Drug degradation results from ChEMBL document CHEMBL5143675, “Attenuating the Streptococcus pneumoniae Competence Regulon Using Urea-Bridged Cyclic Dominant-Negative Competence-Stimulating Peptide Analogs” (J Med Chem, 2022).

Where a SMILES comes first, the peptide text is derived from it. [ ]: non-standard residue; d: D form. Orn = NCCC[C@H](N)C(=O)O; Dab = NCC[C@H](N)C(=O)O; Dap = NC[C@H](N)C(=O)O A value given as a limit tells only on which side of the number the result lay.

The nature of data set [1]: Antagonist activity against Streptococcus pneumoniae D39-pcomX-lacZ strain expressing ComD1 receptor assessed as inhibition of ComD1 receptor activity by beta-galactosidase reporter gene assay. Put shortly: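 Reporter strains (pcomX::lacZ) grown on THY agar with 5% horse serum and 4 μg/mL chloramphenicol at 37 °C, 5% CO2; overnight THY broth culture diluted (1:50 D39, 1:10 TIGR4) and grown to early exponential phase (OD600 0.30–0.35 D39; 0.20–0.25 TIGR4). Primary screen at 10,000 nM peptide; EC50/IC50 from dose-response over a concentration range, three independent experiments, 95% confidence interval.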

Data set [2] in a line: Antagonist activity against Streptococcus pneumoniae TIGR4-pcomX-lacZ strain expressing ComD2 receptor assessed as inhibition of ComD2 receptor activity by beta-galactosidase reporter gene assay. Put shortly:
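TIGR4 pcomX::lacZ reporter grown on THY plates with 5% horse serum and 4 μg/mL chloramphenicol (8–9 h, 37 °C, 5% CO2). 2–3 colonies were grown overnight (15 h) in THY with chloramphenicol, diluted 1:10, and grown 3–4 h to OD600 0.20–0.25. Peptides were tested as competitive inhibitors against native CSP2. […] Three independent experiments.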
A general note: In a reporter assay the amount or activity of a reporter protein is the signal.

Data set [3] can be described thus: Agonist activity against Streptococcus pneumoniae TIGR4-pcomX-lacZ strain expressing ComD2 receptor assessed as activation of ComD2 receptor activity by beta-galactosidase reporter gene assay. Put shortly: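 Reporter strains (pcomX::lacZ) grown on THY agar with 5% horse serum and 4 μg/mL chloramphenicol at 37 °C, 5% CO2; overnight THY broth culture diluted (1:50 D39, 1:10 TIGR4) and grown to early exponential phase (OD600 0.30–0.35 D39; 0.20–0.25 TIGR4).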

Data set [4] can be described thus: Stability of the compound in CD-1 mouse assessed as drug degradation at 50 ug, iv by IVIS spectrum in vivo imaging analysis. The format is ADME, organism-based. The following applies: dose 50 µg. The essentials:
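Seven-week-old CD-1 mice (cohorts of 4–5) given Cy7.5-labelled peptide (50 μg/mouse) by retro-orbital i.v. injection, anaesthetized with 3% isoflurane and imaged by IVIS SpectrumCT fluorescence imaging.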

As for `CC[C@H](C)[C@H](NC(=O)[C@H](Cc1ccccc1)NC(=O)[C@H](CC(=O)O)NC(=O)[C@H](CCCNC(=N)N)NC(=O)[C@H](Cc1ccccc1)NC(=O)[C@H](Cc1ccccc1)NC(=O)[C@H](CCCCN)NC(=O)[C@H](CO)NC(=O)[C@H](CC(C)C)NC(=O)[C@H](CCCNC(=N)N)NC(=O)[C@H](CCSC)NC(=O)[C@H](C)N)C(=O)N[C@@H](CC(C)C)C(=O)N[C@@H](CCC(N)=O)C(=O)N[C@@H](CCCNC(=N)N)C(=O)N[C@@H](CCCCN)C(=O)N[C@@H](CCCCN)C(=O)O`, the IC50 in data set [1] came to 85.7 nM.

Turning to `CC[C@H](C)[C@H](NC(=O)[C@H](Cc1ccccc1)NC(=O)[C@H](CCCCN)NC(=O)[C@H](CCCNC(=N)N)NC(=O)[C@H](Cc1ccccc1)NC(=O)[C@H](Cc1ccccc1)NC(=O)[C@H](CCN)NC(=O)[C@H](CO)NC(=O)[C@H](CC(C)C)NC(=O)[C@H](CCCNC(=N)N)NC(=O)[C@H](CCSC)NC(=O)[C@H](C)N)C(=O)N[C@@H](CC(C)C)C(=O)N[C@@H](CCC(N)=O)C(=O)N[C@@H](CCCNC(=N)N)C(=O)N[C@@H](CCCCN)C(=O)N[C@@H](CCCCN)C(=O)O` (H-AMRLS[Dab]FFRKFILQRKK-OH), the values for the half-maximal inhibitory concentration (IC50) in data set [1] and in data set [2] were 784 nM and above 1000 nM, respectively.

With `CC[C@H](C)[C@H](NC(=O)[C@H](Cc1ccccc1)NC(=O)[C@H](CN)NC(=O)[C@H](CCCNC(=N)N)NC(=O)[C@H](Cc1ccccc1)NC(=O)[C@H](Cc1ccccc1)NC(=O)[C@H](CCN)NC(=O)[C@H](CO)NC(=O)[C@H](CC(C)C)NC(=O)[C@H](CCCNC(=N)N)NC(=O)[C@H](CCSC)NC(=O)[C@H](C)N)C(=O)N[C@@H](CC(C)C)C(=O)N[C@@H](CCC(N)=O)C(=O)N[C@@H](CCCNC(=N)N)C(=O)N[C@@H](CCCCN)C(=O)N[C@@H](CCCCN)C(=O)O` (H-AMRLS[Dab]FFR[Dap]FILQRKK-OH), in data set [2], the half-inhibitory concentration (IC50) was above 1000 nM.

For `CC[C@H](C)[C@H](NC(=O)[C@H](Cc1ccccc1)NC(=O)[C@H](CCCCN)NC(=O)[C@H](CCCNC(=N)N)NC(=O)[C@H](Cc1ccccc1)NC(=O)[C@H](Cc1ccccc1)NC(=O)[C@H](CCCN)NC(=O)[C@H](CO)NC(=O)[C@H](CC(C)C)NC(=O)[C@H](CCCNC(=N)N)NC(=O)[C@H](CCSC)NC(=O)[C@H](C)N)C(=O)N[C@@H](CC(C)C)C(=O)N[C@@H](CCC(N)=O)C(=O)N[C@@H](CCCNC(=N)N)C(=O)N[C@@H](CCCCN)C(=O)N[C@@H](CCCCN)C(=O)O` (H-AMRLS[Orn]FFRKFILQRKK-OH), the results for the IC50 in data set [1] and in data set [2] were 339 nM and above 1000 nM, respectively.

With `CC[C@H](C)[C@H](NC(=O)[C@H](Cc1ccccc1)NC(=O)[C@H](CCN)NC(=O)[C@H](CCCNC(=N)N)NC(=O)[C@H](Cc1ccccc1)NC(=O)[C@H](Cc1ccccc1)NC(=O)[C@H](CCCN)NC(=O)[C@H](CO)NC(=O)[C@H](CC(C)C)NC(=O)[C@H](CCCNC(=N)N)NC(=O)[C@H](CCSC)NC(=O)[C@H](C)N)C(=O)N[C@@H](CC(C)C)C(=O)N[C@@H](CCC(N)=O)C(=O)N[C@@H](CCCNC(=N)N)C(=O)N[C@@H](CCCCN)C(=O)N[C@@H](CCCCN)C(=O)O` (H-AMRLS[Orn]FFR[Dab]FILQRKK-OH), the IC50 in data set [2] is above 1000 nM.

For the molecule H-AMRLSKFFRKFILQRKK-OH, in data set [1], the 50% inhibitory concentration (IC50) was 217 nM.

In the case of `CC[C@H](C)[C@H](NC(=O)[C@H](Cc1ccccc1)NC(=O)[C@H](CN)NC(=O)[C@H](CCCNC(=N)N)NC(=O)[C@H](Cc1ccccc1)NC(=O)[C@H](Cc1ccccc1)NC(=O)[C@H](CCCN)NC(=O)[C@H](CO)NC(=O)[C@H](CC(C)C)NC(=O)[C@H](CCCNC(=N)N)NC(=O)[C@H](CCSC)NC(=O)[C@H](C)N)C(=O)N[C@@H](CC(C)C)C(=O)N[C@@H](CCC(N)=O)C(=O)N[C@@H](CCCNC(=N)N)C(=O)N[C@@H](CCCCN)C(=O)N[C@@H](CCCCN)C(=O)O` (H-AMRLS[Orn]FFR[Dap]FILQRKK-OH), the half-maximal inhibitory concentration (IC50) in data set [2] was above 1000 nM.

Turning to `CC[C@H](C)[C@H](NC(=O)[C@H](Cc1ccccc1)NC(=O)[C@H](CCN)NC(=O)[C@H](CCCNC(=N)N)NC(=O)[C@H](Cc1ccccc1)NC(=O)[C@H](Cc1ccccc1)NC(=O)[C@H](CCN)NC(=O)[C@H](CO)NC(=O)[C@H](CC(C)C)NC(=O)[C@H](CCCNC(=N)N)NC(=O)[C@H](CCSC)NC(=O)[C@H](C)N)C(=O)N[C@@H](CC(C)C)C(=O)N[C@@H](CCC(N)=O)C(=O)N[C@@H](CCCNC(=N)N)C(=O)N[C@@H](CCCCN)C(=O)N[C@@H](CCCCN)C(=O)O` (H-AMRLS[Dab]FFR[Dab]FILQRKK-OH), the IC50 in data set [2] is above 1000 nM.

Consider `CC[C@H](C)[C@H](NC(=O)[C@H](Cc1ccccc1)NC(=O)[C@H](CCCN)NC(=O)[C@H](CCCNC(=N)N)NC(=O)[C@H](Cc1ccccc1)NC(=O)[C@H](Cc1ccccc1)NC(=O)[C@H](CCN)NC(=O)[C@H](CO)NC(=O)[C@H](CC(C)C)NC(=O)[C@H](CCCNC(=N)N)NC(=O)[C@H](CCSC)NC(=O)[C@H](C)N)C(=O)N[C@@H](CC(C)C)C(=O)N[C@@H](CCC(N)=O)C(=O)N[C@@H](CCCNC(=N)N)C(=O)N[C@@H](CCCCN)C(=O)N[C@@H](CCCCN)C(=O)O` (H-AMRLS[Dab]FFR[Orn]FILQRKK-OH), for which, in data set [2], the IC50 is above 1000 nM.

As for `CC[C@H](C)[C@H](NC(=O)[C@H](Cc1ccccc1)NC(=O)[C@H](CCCCN)NC(=O)[C@H](CCCNC(=N)N)NC(=O)[C@H](Cc1ccccc1)NC(=O)[C@H](Cc1ccccc1)NC(=O)[C@H](CN)NC(=O)[C@H](CO)NC(=O)[C@H](CC(C)C)NC(=O)[C@H](CCCNC(=N)N)NC(=O)[C@H](CCSC)NC(=O)[C@H](C)N)C(=O)N[C@@H](CC(C)C)C(=O)N[C@@H](CCC(N)=O)C(=O)N[C@@H](CCCNC(=N)N)C(=O)N[C@@H](CCCCN)C(=O)N[C@@H](CCCCN)C(=O)O` (H-AMRLS[Dap]FFRKFILQRKK-OH), in data set [1], the IC50 is 454 nM. The EC50 in data set [3] amounted to 39.5 nM.

Take `CC[C@H](C)[C@H](NC(=O)[C@H](Cc1ccccc1)NC(=O)[C@H](CC(=O)O)NC(=O)[C@H](CCCNC(=N)N)NC(=O)[C@H](Cc1ccccc1)NC(=O)[C@H](Cc1ccccc1)NC(=O)[C@H](CCCCN)NC(=O)[C@H](CO)NC(=O)[C@H](CC(C)C)NC(=O)[C@H](CCCNC(=N)N)NC(=O)[C@H](CCSC)NC(=O)[C@H](CCC(=O)O)NC(=O)CCCCC[N+]1=C(/C=C/C2=CC(=C/C=C3\N(C)c4ccc5ccccc5c4C3(C)C)/CCC2)C(C)(C)c2ccc3ccccc3c21)C(=O)N[C@@H](CC(C)C)C(=O)N[C@@H](CCC(N)=O)C(=O)N[C@@H](CCCNC(=N)N)C(=O)N[C@@H](CCCCN)C(=O)N[C@@H](CCCCN)C(=O)O`: the Drug degradation in data set [4] amounted to 36 h.

Consider `CC[C@H](C)[C@H](NC(=O)[C@H](Cc1ccccc1)NC(=O)[C@H](CCCN)NC(=O)[C@H](CCCNC(=N)N)NC(=O)[C@H](Cc1ccccc1)NC(=O)[C@H](Cc1ccccc1)NC(=O)[C@H](CCCN)NC(=O)[C@H](CO)NC(=O)[C@H](CC(C)C)NC(=O)[C@H](CCCNC(=N)N)NC(=O)[C@H](CCSC)NC(=O)[C@H](C)N)C(=O)N[C@@H](CC(C)C)C(=O)N[C@@H](CCC(N)=O)C(=O)N[C@@H](CCCNC(=N)N)C(=O)N[C@@H](CCCCN)C(=O)N[C@@H](CCCCN)C(=O)O` (H-AMRLS[Orn]FFR[Orn]FILQRKK-OH), for which the IC50 in data set [2] is above 1000 nM.

As for H-EMRISRIILDFLFLRKK-OH, the EC50 in data set [3] is 50.7 nM.

By IC50 is commonly meant the concentration at which inhibition is half-maximal. The EC50 is the midpoint of the concentration-response curve.
